Laboratory results as given in ChEMBL document CHEMBL4411337, “2-Aminothiazole Derivatives as Selective Allosteric Modulators of the Protein Kinase CK2. 1. Identification of an Allosteric Binding Site” (J Med Chem, 2019).
The source made the active and inactive calls. The rule behind the calls is not given here.

Legend:
[1] = biological target: Ribosomal protein S6 kinase alpha-1 (Homo sapiens) (UniProt Q15418); test: Inhibition of RSK1 (unknown origin) assessed as residual activity at 50 uM relative to control
Ribosomal protein S6 kinase alpha-1 (Homo sapiens), sequence (Q15418 whole entry): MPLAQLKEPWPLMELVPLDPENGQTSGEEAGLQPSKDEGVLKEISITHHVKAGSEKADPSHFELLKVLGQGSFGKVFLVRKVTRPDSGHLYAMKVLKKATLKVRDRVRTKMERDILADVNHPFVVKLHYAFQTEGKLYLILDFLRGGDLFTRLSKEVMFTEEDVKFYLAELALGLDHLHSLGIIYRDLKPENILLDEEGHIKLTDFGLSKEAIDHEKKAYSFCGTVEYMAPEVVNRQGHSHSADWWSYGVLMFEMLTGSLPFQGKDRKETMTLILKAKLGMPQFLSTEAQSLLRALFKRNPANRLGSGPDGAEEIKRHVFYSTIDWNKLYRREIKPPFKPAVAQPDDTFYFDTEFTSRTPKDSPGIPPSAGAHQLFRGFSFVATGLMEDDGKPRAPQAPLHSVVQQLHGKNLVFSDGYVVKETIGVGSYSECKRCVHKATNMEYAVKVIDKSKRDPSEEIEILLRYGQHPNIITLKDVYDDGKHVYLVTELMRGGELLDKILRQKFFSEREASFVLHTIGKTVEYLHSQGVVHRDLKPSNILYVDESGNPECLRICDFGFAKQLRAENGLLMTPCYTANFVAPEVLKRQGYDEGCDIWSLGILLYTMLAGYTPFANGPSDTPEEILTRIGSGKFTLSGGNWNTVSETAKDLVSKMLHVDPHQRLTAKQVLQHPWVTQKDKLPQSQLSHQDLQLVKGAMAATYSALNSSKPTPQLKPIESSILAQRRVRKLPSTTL
How it was run: (§1)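 Profiling panel of 44 human kinases. ATP set to each kinase's Km. Run in duplicate; duplicates within 15–17% of each other.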

[2] = biological target: Tyrosine-protein kinase Lyn (Homo sapiens) (UniProt P07948); test: Inhibition of LYN (unknown origin) assessed as residual activity at 50 uM relative to control
How it was run: (§2)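 Selectivity profiling against a panel of 44 human kinases. For each kinase, ATP was set to that kinase's Km. Values are residual activity in duplicate assays.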

[3] = biological target: Calcium/calmodulin-dependent protein kinase type 1 (Homo sapiens) (UniProt Q14012); test: Inhibition of CAMK1 (unknown origin) assessed as residual activity at 50 uM relative to control; how it was run: as §2
[4] = biological target: Cyclin-dependent kinase 2/cyclin E1 (Homo sapiens) (UniProt P24864+P24941); test: Inhibition of CDK2/cyclin E (unknown origin) assessed as residual activity at 50 uM relative to control; format: protein-complex assay; how it was run: as §2
[5] = biological target: Tyrosine-protein kinase ABL1 (Homo sapiens) (UniProt P00519); test: Inhibition of ABL (unknown origin) assessed as residual activity at 50 uM relative to control; how it was run: as §2
[6] = biological target: Fibroblast growth factor receptor 1 (Homo sapiens) (UniProt P11362); test: Inhibition of FGFR1 (unknown origin) assessed as residual activity at 50 uM relative to control; how it was run: as §2
Fibroblast growth factor receptor 1 (Homo sapiens), sequence (P11362 22-822 limits assumed): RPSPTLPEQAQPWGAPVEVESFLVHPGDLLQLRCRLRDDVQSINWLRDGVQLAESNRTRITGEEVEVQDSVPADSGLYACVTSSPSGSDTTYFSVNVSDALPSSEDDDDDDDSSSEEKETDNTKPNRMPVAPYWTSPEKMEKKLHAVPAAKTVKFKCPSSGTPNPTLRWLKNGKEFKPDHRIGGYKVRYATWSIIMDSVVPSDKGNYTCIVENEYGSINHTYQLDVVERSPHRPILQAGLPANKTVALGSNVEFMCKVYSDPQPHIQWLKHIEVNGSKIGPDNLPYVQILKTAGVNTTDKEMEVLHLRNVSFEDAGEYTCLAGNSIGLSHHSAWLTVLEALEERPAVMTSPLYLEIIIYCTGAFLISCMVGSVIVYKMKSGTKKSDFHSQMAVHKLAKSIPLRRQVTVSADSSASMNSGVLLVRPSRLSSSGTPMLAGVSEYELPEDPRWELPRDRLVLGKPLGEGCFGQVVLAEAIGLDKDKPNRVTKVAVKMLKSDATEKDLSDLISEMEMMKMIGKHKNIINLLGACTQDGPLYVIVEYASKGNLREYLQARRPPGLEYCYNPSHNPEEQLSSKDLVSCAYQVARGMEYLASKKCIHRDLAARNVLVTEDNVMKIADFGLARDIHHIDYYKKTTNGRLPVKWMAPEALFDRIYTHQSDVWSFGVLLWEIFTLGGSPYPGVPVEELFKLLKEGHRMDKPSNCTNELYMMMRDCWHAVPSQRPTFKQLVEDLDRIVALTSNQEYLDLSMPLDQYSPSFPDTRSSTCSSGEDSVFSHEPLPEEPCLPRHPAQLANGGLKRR

[7] = biological target: CDK6/cyclin D3 (Homo sapiens) (UniProt P30281+Q00534); test: Inhibition of CDK6/cyclin D3 (unknown origin) assessed as residual activity at 50 uM relative to control; format: protein-complex assay; how it was run: as §2
[8] = biological target: Serine/threonine-protein kinase mTOR (Homo sapiens) (UniProt P42345); test: Inhibition of MTOR (unknown origin) assessed as residual activity at 50 uM relative to control; how it was run: as §2
[9] = biological target: Serine/threonine-protein kinase Chk2 (Homo sapiens) (UniProt O96017); test: Inhibition of CHK2 (unknown origin) assessed as residual activity at 50 uM relative to control; how it was run: as §2
[10] = biological target: Homeodomain-interacting protein kinase 1 (Homo sapiens) (UniProt Q86Z02); test: Inhibition of HIPK1 (unknown origin) assessed as residual activity at 50 uM relative to control; how it was run: as §2
[11] = biological target: Insulin receptor (Homo sapiens) (UniProt P06213); test: Inhibition of activated IR (unknown origin) assessed as residual activity at 50 uM relative to control; how it was run: as §1
[12] = biological target: Aurora kinase B (Homo sapiens) (UniProt Q96GD4); test: Inhibition of aurora B (unknown origin) assessed as residual activity at 50 uM relative to control; how it was run: as §1
Aurora kinase B (Homo sapiens), sequence (Q96GD4 whole entry): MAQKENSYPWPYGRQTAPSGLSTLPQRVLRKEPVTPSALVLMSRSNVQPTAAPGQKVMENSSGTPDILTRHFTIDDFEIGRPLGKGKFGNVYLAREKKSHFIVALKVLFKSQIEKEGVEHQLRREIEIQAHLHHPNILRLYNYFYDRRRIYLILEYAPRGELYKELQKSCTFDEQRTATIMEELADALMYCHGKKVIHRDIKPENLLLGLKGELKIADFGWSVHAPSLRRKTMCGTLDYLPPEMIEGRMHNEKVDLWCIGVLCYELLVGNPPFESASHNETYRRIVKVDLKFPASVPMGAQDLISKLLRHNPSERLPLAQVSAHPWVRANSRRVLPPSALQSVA

[13] = biological target: Serine/threonine-protein kinase PAK 2 (Homo sapiens) (UniProt Q13177); test: Inhibition of PAK2 (unknown origin) assessed as residual activity at 50 uM relative to control; how it was run: as §2
Serine/threonine-protein kinase PAK 2 (Homo sapiens), sequence (Q13177 whole entry): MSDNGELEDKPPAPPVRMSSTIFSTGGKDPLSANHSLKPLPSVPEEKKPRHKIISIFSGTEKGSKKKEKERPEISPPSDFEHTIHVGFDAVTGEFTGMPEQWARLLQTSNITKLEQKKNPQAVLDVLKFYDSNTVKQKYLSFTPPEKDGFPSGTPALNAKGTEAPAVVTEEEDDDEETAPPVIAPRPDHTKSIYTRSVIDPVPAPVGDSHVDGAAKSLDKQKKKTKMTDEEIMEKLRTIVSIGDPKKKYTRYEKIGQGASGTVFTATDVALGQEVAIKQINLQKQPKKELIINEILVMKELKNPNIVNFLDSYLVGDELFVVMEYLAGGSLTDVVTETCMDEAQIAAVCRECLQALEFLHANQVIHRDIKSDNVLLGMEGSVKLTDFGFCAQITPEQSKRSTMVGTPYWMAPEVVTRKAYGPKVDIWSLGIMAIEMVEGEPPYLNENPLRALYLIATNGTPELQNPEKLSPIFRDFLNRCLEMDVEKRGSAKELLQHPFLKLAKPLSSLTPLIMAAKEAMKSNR

[14] = biological target: Mitogen-activated protein kinase 1 (Homo sapiens) (UniProt P28482); test: Inhibition of MAPK1 (unknown origin) assessed as residual activity at 50 uM relative to control; how it was run: as §2
[15] = biological target: Muscle, skeletal receptor tyrosine-protein kinase (Homo sapiens) (UniProt O15146); test: Inhibition of MUSK (unknown origin) assessed as residual activity at 50 uM relative to control; how it was run: as §2
Muscle, skeletal receptor tyrosine-protein kinase (Homo sapiens), sequence (O15146 whole entry): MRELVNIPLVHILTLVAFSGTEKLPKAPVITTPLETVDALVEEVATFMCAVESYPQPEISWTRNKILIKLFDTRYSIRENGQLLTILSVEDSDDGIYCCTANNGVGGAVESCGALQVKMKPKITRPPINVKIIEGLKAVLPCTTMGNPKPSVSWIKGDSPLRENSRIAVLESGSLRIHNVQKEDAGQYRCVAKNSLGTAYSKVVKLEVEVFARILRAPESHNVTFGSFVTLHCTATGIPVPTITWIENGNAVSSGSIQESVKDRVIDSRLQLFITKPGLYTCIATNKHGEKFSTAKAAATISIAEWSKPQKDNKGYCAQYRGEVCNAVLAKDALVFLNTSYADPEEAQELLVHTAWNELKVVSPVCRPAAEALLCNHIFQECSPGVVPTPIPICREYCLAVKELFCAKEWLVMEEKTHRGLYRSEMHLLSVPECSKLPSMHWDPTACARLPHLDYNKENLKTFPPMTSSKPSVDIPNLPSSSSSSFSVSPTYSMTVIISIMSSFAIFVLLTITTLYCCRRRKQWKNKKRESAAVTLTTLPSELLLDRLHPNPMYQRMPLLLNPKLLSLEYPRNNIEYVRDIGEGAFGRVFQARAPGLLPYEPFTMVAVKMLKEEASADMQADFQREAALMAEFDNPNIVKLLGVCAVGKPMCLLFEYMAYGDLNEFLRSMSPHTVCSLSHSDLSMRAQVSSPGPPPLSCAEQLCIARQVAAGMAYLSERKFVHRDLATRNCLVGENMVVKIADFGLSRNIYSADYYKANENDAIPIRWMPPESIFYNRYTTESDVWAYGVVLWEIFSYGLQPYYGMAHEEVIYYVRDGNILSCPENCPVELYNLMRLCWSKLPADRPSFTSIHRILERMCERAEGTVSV

[16] = biological target: Mast/stem cell growth factor receptor Kit (Homo sapiens) (UniProt P10721); test: Inhibition of cKIT (unknown origin) assessed as residual activity at 50 uM relative to control; how it was run: as §1
[17] = species on record: Homo sapiens; test: Inhibition of PKA (unknown origin) assessed as residual activity at 50 uM relative to control; how it was run: as §2
[18] = biological target: Proto-oncogene tyrosine-protein kinase Src (Homo sapiens) (UniProt P12931); test: Inhibition of cSRC (unknown origin) assessed as residual activity at 50 uM relative to control; how it was run: as §1
[19] = biological target: RAF proto-oncogene serine/threonine-protein kinase (Homo sapiens) (UniProt P04049); test: Inhibition of cRAF (unknown origin) assessed as residual activity at 50 uM relative to control; how it was run: as §1
RAF proto-oncogene serine/threonine-protein kinase (Homo sapiens), sequence (P04049 whole entry): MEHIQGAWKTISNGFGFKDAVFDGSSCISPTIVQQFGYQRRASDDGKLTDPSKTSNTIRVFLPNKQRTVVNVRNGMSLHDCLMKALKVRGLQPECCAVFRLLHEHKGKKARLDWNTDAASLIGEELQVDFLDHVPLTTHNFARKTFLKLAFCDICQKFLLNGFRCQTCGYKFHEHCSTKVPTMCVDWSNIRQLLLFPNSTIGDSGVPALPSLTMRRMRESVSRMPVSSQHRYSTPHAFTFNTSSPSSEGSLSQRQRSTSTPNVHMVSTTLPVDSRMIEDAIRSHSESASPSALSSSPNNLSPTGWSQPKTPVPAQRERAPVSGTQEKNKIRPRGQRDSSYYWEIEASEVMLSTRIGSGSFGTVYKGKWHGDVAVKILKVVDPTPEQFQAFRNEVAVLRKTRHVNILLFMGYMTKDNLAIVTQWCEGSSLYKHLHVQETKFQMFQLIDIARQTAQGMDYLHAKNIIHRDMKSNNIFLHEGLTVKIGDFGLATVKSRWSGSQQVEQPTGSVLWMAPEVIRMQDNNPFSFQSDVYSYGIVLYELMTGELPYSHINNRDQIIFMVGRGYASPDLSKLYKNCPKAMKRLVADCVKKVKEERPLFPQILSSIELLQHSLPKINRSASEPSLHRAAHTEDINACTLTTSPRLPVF

[20] = biological target: Protein kinase C alpha type (Homo sapiens) (UniProt P17252); test: Inhibition of PKCalpha (unknown origin) assessed as residual activity at 50 uM relative to control; how it was run: as §1
[21] = biological target: T1, Casein kinase II subunit alpha (Homo sapiens, UniProt P68400); test: Mixed-type inhibition of recombinant human GST-tagged CK2alpha in presence of ATP by Lineweaver-Burk plot analysis
Target sequence in this assay (P68400 whole entry): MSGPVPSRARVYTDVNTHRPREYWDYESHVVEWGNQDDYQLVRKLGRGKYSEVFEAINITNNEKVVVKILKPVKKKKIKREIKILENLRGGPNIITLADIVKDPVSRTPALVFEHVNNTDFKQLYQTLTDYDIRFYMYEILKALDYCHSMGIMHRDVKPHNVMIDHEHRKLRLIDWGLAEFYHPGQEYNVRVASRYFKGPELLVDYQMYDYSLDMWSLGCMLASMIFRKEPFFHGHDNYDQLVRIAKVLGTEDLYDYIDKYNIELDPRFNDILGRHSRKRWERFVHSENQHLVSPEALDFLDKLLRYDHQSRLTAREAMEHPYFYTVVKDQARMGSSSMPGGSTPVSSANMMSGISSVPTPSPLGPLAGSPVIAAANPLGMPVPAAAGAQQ

[22] = biological target: Tyrosine-protein kinase JAK2 (Homo sapiens) (UniProt O60674); test: Inhibition of JAK2 (unknown origin) assessed as residual activity at 50 uM relative to control; how it was run: as §2
[23] = biological target: Hepatocyte growth factor receptor (Homo sapiens) (UniProt P08581); test: Inhibition of MET (unknown origin) assessed as residual activity at 50 uM relative to control; how it was run: as §2
[24] = biological target: CDK9/cyclin T1 (Homo sapiens) (UniProt O60563+P50750); test: Inhibition of CDK9/cyclin T1 (unknown origin) assessed as residual activity at 50 uM relative to control; format: protein-complex assay; how it was run: as §2
[25] = biological target: T1, Casein kinase II subunit alpha; test: Inhibition of recombinant human GST-tagged CK2alpha in presence of ATP by radiometric kinase assay
Target sequence in this assay (P68400 whole entry): as above

[26] = biological target: Casein kinase II alpha/beta (Homo sapiens) (UniProt P67870+P68400); test: Inhibition of recombinant human GST-tagged CK2alpha2/CK2beta2 at 15 uM in presence of ATP by radiometric kinase assay; format: protein-complex assay
Casein kinase II alpha/beta (Homo sapiens), sequence (P67870 2-215 limits assumed): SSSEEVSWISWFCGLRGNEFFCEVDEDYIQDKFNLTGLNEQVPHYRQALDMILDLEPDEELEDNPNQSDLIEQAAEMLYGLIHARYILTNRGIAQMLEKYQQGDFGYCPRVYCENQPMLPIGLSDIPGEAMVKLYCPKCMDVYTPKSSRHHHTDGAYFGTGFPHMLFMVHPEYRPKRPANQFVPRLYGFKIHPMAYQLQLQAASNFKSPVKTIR
Casein kinase II alpha/beta (Homo sapiens), sequence (P68400 whole entry partner): as the sequence (P68400 whole entry) above

[27] = biological target: Inhibitor of nuclear factor kappa-B kinase subunit alpha (Homo sapiens) (UniProt O15111); test: Inhibition of IKKalpha (unknown origin) assessed as residual activity at 50 uM relative to control; how it was run: as §2
[28] = biological target: Serine/threonine-protein kinase pim-1 (Homo sapiens) (UniProt P11309); test: Inhibition of PIM1 (unknown origin) assessed as residual activity at 50 uM relative to control; how it was run: as §2
Serine/threonine-protein kinase pim-1 (Homo sapiens), sequence (P11309 whole entry, looked up): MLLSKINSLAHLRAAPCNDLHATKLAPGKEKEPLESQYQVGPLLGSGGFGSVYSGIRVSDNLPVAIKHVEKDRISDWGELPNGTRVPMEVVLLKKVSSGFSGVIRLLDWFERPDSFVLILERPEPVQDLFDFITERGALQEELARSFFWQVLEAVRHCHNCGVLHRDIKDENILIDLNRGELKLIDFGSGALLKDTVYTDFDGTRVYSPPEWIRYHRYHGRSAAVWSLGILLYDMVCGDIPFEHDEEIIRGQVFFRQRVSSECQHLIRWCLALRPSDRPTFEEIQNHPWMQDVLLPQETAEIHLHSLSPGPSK

[29] = biological target: Cyclin-dependent kinase 7/ cyclin H (Homo sapiens) (UniProt P51946+P50613); test: Inhibition of CDK7/cyclin H (unknown origin) assessed as residual activity at 50 uM relative to control; format: protein-complex assay; how it was run: as §2
[30] = biological target: RAC-alpha serine/threonine-protein kinase (Homo sapiens) (UniProt P31749); test: Inhibition of PKBalpha (unknown origin) assessed as residual activity at 50 uM relative to control; how it was run: as §1
[31] = biological target: 5'-AMP-activated protein kinase catalytic subunit alpha-1 (Homo sapiens) (UniProt Q13131); test: Inhibition of AMPKalpha1 (unknown origin) assessed as residual activity at 50 uM relative to control; how it was run: as §2
[32] = biological target: Tyrosine-protein kinase Fyn (Homo sapiens) (UniProt P06241); test: Inhibition of FYN (unknown origin) assessed as residual activity at 50 uM relative to control; how it was run: as §2
[33] = biological target: T1, Casein kinase II subunit alpha; test: Inhibition of CK2alpha (unknown origin) assessed as residual activity at 50 uM relative to control; how it was run: as §2
Target sequence in this assay (P68400 whole entry, looked up): as the sequence (P68400 whole entry) above

[34] = biological target: Glycogen synthase kinase-3 beta (Homo sapiens) (UniProt P49841); test: Inhibition of GSK3beta (unknown origin) assessed as residual activity at 50 uM relative to control; how it was run: as §2
[35] = biological target: Homeodomain-interacting protein kinase 3 (Homo sapiens) (UniProt Q9H422); test: Inhibition of HIPK3 (unknown origin) assessed as residual activity at 50 uM relative to control; how it was run: as §2

Compound `O=C(O)c1ccc(Nc2nc(-c3cccc([N+](=O)[O-])c3)cs2)cc1` has an Activity [1] of 99%, an Activity [2] of 104% and an Activity [3] of 101%. It also gave an Activity [4] of 101%, an Activity [5] of 104% and an Activity [6] of 97%. The Activity [7] was 95%, the Activity [8] was 104% and the Activity [9] was 89%. The Activity [10] was 97%, the Activity [11] was 93% and the Activity [12] was 74%. The Activity [13] was 102%, the Activity [14] was 84% and the Activity [15] was 62%. It also gave an Activity [16] of 87%, an Activity [17] of 87% and an Activity [18] of 97%. For the same compound, the Activity [19] was 92%, the Activity [20] was 86% and the Ki [21] was 1600 nM. The Activity [22] was 104%, the Activity [23] was 102% and the Activity [24] was 99%. For the same compound, the IC50 [25] was 7 µM, the inhibition [26] was “Active” and the Activity [27] was 103%. For the same compound, the Activity [28] was 46%, the Activity [29] was 104% and the Activity [30] was 85%. The Activity [31] was 71%, the Activity [32] was 97% and the Activity [33] was 0%. It also gave an Activity [34] of 79% and an Activity [35] of 98%.
